Bioassay records as filed in PubChem BioAssay.
Rows were chosen to be rich in hits. Some 3.1% of all compounds tested hit in one or more screens of this group.
Ecoli rRNA inh – inhibitors of bacterial rRNA selective over humanized ribosomes; 1.6% of 350,000 active; E. coli WT GFP vs humanized-ribosome RFP mutants, fluorescence, 24 h; hits give low values; DMSO median 0, no signal -100; AID 720706; GFP signal change (wild-type ribosome), % (test concentration not listed);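 active means significant combined selectivity score with lowered wild-type GFP, culture density cut under 30%, mutant RFP and density less affected; inactive means any of these conditions unmet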
GSIS activator – primary screen for activators of insulin secretion dependent on glucose, INS-1E cells, GLuc reporter luminescence; 0.61% of 370,000 active; INS-1E GLuc reporter insulin secretion, 2-3 h; activation, % at 16.6 µM;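 active means lowest replicate activation of at least 40%, so every replicate reaches that level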;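 further: 0% = median of neutral control wells and 100% = median of IBMX positive control wells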
F508del corr – correctors of CFTR F508del function in bronchial epithelial cells; CFBE cells, YFP halide quenching; stimulated with forskolin plus potentiator P3; % fluorescence drop versus neutral controls; activity (quench increase), % at 7.58 µM; 0.36% of 350,000 active; AID 720511;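 active means mean added fluorescence quench of at least 8% versus neutral control, with both replicates also reaching 8%; inconclusive means only one of the mean or replicate conditions met; inactive means mean below 8% and not both replicates reaching 8%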;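 further: cells transiently co-express mutant CFTR-F508del with the halide-sensitive YFP; corrector assay measuring rescue of mutant channel to the surface after 24 h compound exposure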
HIV Env fusion – blocks HIV Env-driven cell-cell fusion | HeLa-JRFL Env/CEM21 cell fusion, luciferase | inhibition, % at 12.3 µM | 1.1% of 360,000 active | AID 651610;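 active means mean replicate inhibition score of at least 50 and every replicate individually at or above 50; inconclusive means only one of the two criteria met; inactive means mean below 50 and not all replicates reaching 50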;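 further: 0% = plate neutral controls and 100% = maraviroc near 300 nM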
Cneo AK release – Cryptococcus neoformans lysis via adenylate kinase release; C. neoformans lysis, adenylate kinase release luminescence, 4 h; normalised: neutral wells 0, clomiphene wells 100; lysis activity, % at 15 µM; 0.2% of 360,000 active;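 active means mean lysis activity across replicates of at least 80%, whatever share of replicates individually reach that level; inactive means mean lysis activity below 80%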
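read-out = cell lysis signal | test system = log-phase Cryptococcus neoformans yeast cells | input = cells at 5 × 10^6 per mL | medium = fresh YPD growth medium | signal = luminescent adenylate kinase detection reagent | timing = 4 h at 37 °C static, read 1 h later | dosing = single dose | controls = Clomiphene as positive lysis control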
miR122 inh – blocks miR-122 activity in Huh7 sensor cells | Huh7 miR-122 Renilla luciferase sensor, 48 h; neutral wells = 0, positive control = 100 | activation (reporter increase), % at 12.5 µM | 0.3% of 340,000 active | AID 602342;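 active means mean replicate activation score at least 90 and every replicate individually at or above 90; inconclusive means only one of the two criteria met; inactive means neither criterion met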;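 further: higher luciferase means less miR-122 activity so hits act as miR-122 inhibitors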
* hit, by the source's call; u = inconclusive; x = not tested or not shown; [ ] = remark or other dose.

SMILES	Ecoli rRNA inh	GSIS activator	F508del corr	HIV Env fusion	Cneo AK release	miR122 inh
COCC(=O)N(C)C[C@H]1Oc2cc(C#CCN(C)C)ccc2S(=O)(=O)N([C@@H](C)CO)C[C@H]1C	0.4	11.6	3.7	7.2[16.7 µM]	0.5	-8.6[16.7 µM]
COC(=O)C1=C(C)N(Cc2ccccc2C(F)(F)F)C(=NCc2ccccc2)NC1c1ccc(C(F)(F)F)cc1 (centres undefined)	-32.6	x	0.2	20.5	x	x
CCCCNC(=O)c1ccc(CS(=O)(=O)c2cccc(C(F)(F)F)c2)o1	x	x	x	4.4	-0.6	7.2
Cc1noc(C)c1NC(=O)N(C)C[C@H]1OCCCC[C@@H](C)Oc2ccc(NC(=O)Nc3cccc4ccccc34)cc2C(=O)N([C@@H](C)CO)C[C@H]1C	-15.5*	2.3	-1.4	5.6[16.7 µM]	9.0	17.4[16.7 µM]
C[C@@H]1CN([C@H](C)CO)C(=O)Cc2cc(NC(=O)Cn3cnnn3)ccc2O[C@H]1CN(C)S(=O)(=O)c1cn(C)cn1	2.2	8.5	1.1	-30.8[16.7 µM]	-2.5	-7.8[16.7 µM]
COc1ccc(NC(=O)N(C)C[C@@H]2OCc3ccccc3-c3c(n(C)c4ccccc34)C(=O)N([C@@H](C)CO)C[C@@H]2C)cc1	2.2	-21.6	-1.8	x	-2.1	x
C[C@H](CO)N1C[C@H](C)[C@H](CN(C)S(=O)(=O)c2ccc(Cl)cc2)Oc2ccc(NC(=O)C3CCCCC3)cc2CC1=O	-0.4	-3.7	1.9	63.2*[16.7 µM]	-13.1	4.6[16.7 µM]
CC1=NC(=O)C(N=Nc2cccc(C(=O)O)c2)N1c1ccccc1 (centres undefined)	-30.8*	x	0.2	x	x	1.3
COc1ccc(NS(=O)(=O)c2cc(NC(=O)c3cnc(C)cn3)ccc2N2CCCC2)cc1	x	4.5	x	-78.4	-4.7	77.8
COc1ccc(CNC(=O)N(C)C[C@H]2OCc3ccccc3-c3ccccc3C(=O)N([C@H](C)CO)C[C@@H]2C)cc1	-3.2	-8.6	-0.3	71.8*[16.7 µM]	0.7	x
COc1ccc(NC(=O)c2c(Nc3ccccc3)sc(C(=O)c3ccc(F)cc3)c2N)cc1	x	x	x	90.6*	-1.2	-11.2
O=c1cc(-c2ccccc2F)nc(-c2ccccc2F)o1	-5.3	12.0	4.0	1.8	x	x
CN(C)CC#Cc1ccc([C@@H]2[C@@H](CO)N3C(=O)CN(C(=O)Cc4ccccc4)C[C@@H]23)cc1	4.1	6.0	-0.9	x	x	x
O=C(COC(=O)Cc1ccc(F)cc1)NCCc1ccccc1	4.3	42.7*	-1.0	0.8	x	x
COc1cc(CN2CCC(Cc3ccccc3)CC2)cc([N+](=O)[O-])c1O	-1.7	0.5	1.5	1.6	-0.8	-0.3
C[C@@H]1CN([C@@H](C)CO)C(=O)c2cc(NS(=O)(=O)c3cccs3)ccc2O[C@H]1CN(C)Cc1ccncc1	-2.0	5.5	3.0	x	1.1	-9.5[16.7 µM]
COC(=O)c1c(NC(=O)CN2CCC3(O)CCCCC3C2c2cc(OC)ccc2OC)sc(C)c1C (centres undefined)	x	-12.5	x	90.6*	x	x
CCNC(=O)C[C@@H]1CC[C@H]2[C@H](COc3ccc(NC(=O)Nc4ccccc4F)cc3C(=O)N2C)O1	-1.4	-0.2	-1.3	25.1[16.7 µM]	1.2	16.3[16.7 µM]
CCCCOCC1CN(CCCC)S(=O)(=O)c2c(F)cccc2O1 (centres undefined)	-22.1	-8.7	-2.1	35.0	x	x
CCN(CC)CCOC(=O)c1ccc(N/C=C(/C#N)c2nc(-c3ccc(OC)c(OC)c3)cs2)cc1	32.3	56.2*	-0.6	5.3	x	x
CCCCn1c(NC(=O)c2ccc(Br)o2)c(S(=O)(=O)c2ccccc2)c2nc3ccccc3nc21	x	x	x	36.7	0.4	165.1*
C[C@H](CO)N1C[C@H](C)[C@H](CN(C)C(=O)Nc2cccc(F)c2)OCc2ccccc2-c2ccccc2C1=O	0.0	-6.0	-0.6	x	48.0	x
CC1(C)C2CCC1(C)C(OCC[N+](C)(C)CC(=O)OC1CCCCC1)C2 (centres undefined)	-53.2	-53.7	-0.5	74.2*	-0.1	-16.6
CO[C@@H]1CN(C)C(=O)c2ccc(NC(=O)Nc3ccccc3F)cc2OC[C@@H](C)N(Cc2ccccc2F)C[C@H]1C	-0.3	-18.7	3.6	x	0.7	x
C[C@H]1CCCCO[C@@H](CN(C)Cc2ccc3c(c2)OCO3)[C@@H](C)CN([C@@H](C)CO)C(=O)c2cc(NC(=O)CCC(F)(F)F)ccc2O1	-0.9	9.5	-1.9	-19.9[16.7 µM]	1.1	-8.1[16.7 µM]
SMILES	Ecoli rRNA inh	GSIS activator	F508del corr	HIV Env fusion	Cneo AK release	miR122 inh
C[C@H](CO)N1C[C@H](C)[C@@H](CN(C)C(=O)c2ccncc2)Oc2ncc(C#CC3CCCCC3)cc2C1=O	-1.1	-11.0	-1.7	-6.4[16.7 µM]	4.2	-16.1[16.7 µM]
O=C(NCCOc1ccccc1)c1ccccc1Cl	12.8	13.6	1.8	-3.1	0.1	x
OC1CCN(c2c3c(nc4cc(-c5cccc(F)c5)nn24)CCCC3)CC1	-18.5*	13.7	4.0	x	-0.8	3.5
Nc1ccc(-c2c3ccc(=O)cc-3oc3cc(O)ccc23)cc1C(=O)O	87.9	-29.7	8.8*	-19.0	x	x
CNC[C@H](CC1CCCCC1)NC[C@H](Cc1ccccc1)NCCC12CC3CC(CC(C3)C1)C2	-56.3	649.3*	-1.4	92.9*	18.6	x
COc1ccc(OCC(=O)N2CCN(S(=O)(=O)c3ccc(Cl)s3)CC2)cc1	x	1.7	1.2	x	0.2	-0.7
CCC(Sc1nc2ccsc2c(=O)n1-c1ccc(Cl)c(C)c1)C(=O)NCc1ccco1 (centres undefined)	x	-13.8	x	65.4*	7.1	-2.5
CCOc1cc(/C=N/NC(=O)C(C)Sc2ccccn2)ccc1O (centres undefined)	x	69.7*	x	3.8	x	x
C(#Cc1ccccc1)C[N+]1(CC#Cc2ccccc2)CCCCC1	-49.5	-8.8	2.4	35.6	1.5	2.9
Cc1noc(NS(=O)(=O)c2ccc(N/C=C\C(=O)c3ccc(F)cc3)cc2)c1C	13.0	-3.6	x	4.8	x	3.0
COc1cc([N+](=O)[O-])ccc1NC(=O)Nc1cnccn1	9.7	5.5	-0.2	57.5*	-0.5	-6.8
O=C(CCN1C(=O)/C(=C/c2ccccc2Cl)SC1=S)N1CCCC1	1.2	6.0	-0.6	3.4	7.7	2.8
O=C(COc1ccc(Cl)cc1Cl)c1ccc[nH]1	-30.6*	5.6	2.0	6.3	-0.8	-4.7
